Among the data in ChEMBL document CHEMBL1127672, “Synthesis and biological evaluation of 2',3'-dideoxy-L-pyrimidine nucleosides as potential antiviral agents against human immunodeficiency virus (HIV) and hepatitis B virus (HBV)” (J Med Chem, 1994) are IC50 and EC50 values, retold here.

For assay [1], the system named is CCRF-CEM. As to the kind of experiment: In vitro cytotoxicity against human CCRF-CEM T-lymphoblastic leukemia cells was determined. Format: functional, cell-based. The method in brief: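 CCRF-CEM suspension cultures in RPMI 1640 plus 10% horse serum, 37 °C, 5% CO2; exponential-phase cells at 2 × 10^4 cells/mL given various concentrations; cell numbers counted after 3 days versus drug-free control; 50% value read from plot of cell number against concentration.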

The test system of the next assay is Hepatoma cell line. As to the kind of experiment: The compound was tested for antiviral activity against Hepatitis B virus in human hepatoma cells. Conditions: read-out: ED50 (the source's name). The class given is functional. The procedure, abridged: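 HBV-carrying human hepatoma 2.2.15 cells, six-day-old cultures in MEM with Earle's salts and 10% FBS, given varying drug concentrations for 3 days, medium renewed with same drug for a further 3 days; virions in harvested medium PEG-precipitated, viral DNA measured by Southern analysis against untreated controls; ED50 = 50% inhibition.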

The next assay has as its system MT2. As to the kind of experiment: The compound was tested for antiviral activity against HIV-1 in MT-2 cells. The note with it: read-out: ED50 (the source's name). The class given is functional, Homo sapiens. The method in brief:
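MT-2 cells (1 × 10^4/well, triplicate) in RPMI 1640 with 10% dialysed FBS infected with HIV-1 HTLV-IIIB at 0.1 TCID50/cell (0.01 for one compound), immediately added to serial drug dilutions; after 5 days, MTT read at A595; % protection versus infected and uninfected no-drug controls; ED50 from log plots.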

Assay [2] deals with CCRF-CEM. As to the kind of experiment: Concentration of compound required to inhibit the synthesis of mitochondrial DNA (mt DNA) in human CCRF-CEM T-lymphoblastic leukemia cells. Format: functional, cell-based. The method in brief:
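CEM cells exposed to varying drug concentrations, collected, washed in PBS, lysed in 10 mM Tris-HCl pH 7.0 by freeze-thaw; RNase A (10 μg/mL final) then proteinase K for 1 h; DNA blotted onto nylon after NaI addition and boiling 10 min. IC50 = concentration inhibiting mt DNA synthesis by 50%.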

The mark [3] stands for this setting: Homo sapiens, Hepatoma cell line.

As a reminder, the IC50 is the point on the concentration scale where inhibition reaches its midpoint. A low value points to inhibition by little substance. The compound `Nc1nc(=O)n([C@@H]2CC[C@H](CO)O2)cc1F` (stereo in doubt; form 1) came in with a concentration for half-maximal inhibition (IC50) with CCRF-CEM [1] (ccrf-cem) of 2 µM. In addition, the results for the EC50 with Hepatoma cell line and in the assay with MT2 were 10 µM and 2 µM, respectively.
As for `Nc1ccn([C@H]2CC[C@@H](CO)O2)c(=O)n1` (stereo in doubt; form 3) [ZALCITABINE], the half-inhibitory concentration (IC50) with CCRF-CEM [2] (ccrf-cem) was > 100 µM; in the assay with CCRF-CEM [1] (ccrf-cem), 70 µM. Further, the EC50 in the assay on Hepatoma cell line was 0.01 µM; in the assay on MT2, 5 µM.
Turning to `Nc1nc(=O)n([C@@H]2CC[C@H](CO)O2)cc1F` (stereo in doubt; form 2), the concentration for half-maximal inhibition (IC50) in the assay with CCRF-CEM [2] (Homo sapiens, CCRF-CEM) was > 100 µM; in the assay with CCRF-CEM [1] (ccrf-cem), 67 µM. Also, the EC50 came to 0.01 µM with Hepatoma cell line and 0.5 µM in the assay with MT2.
Regarding `O=c1ccn(C2CCC(CO)O2)c(=O)[nH]1` (stereo not drawn), the half-maximal inhibitory concentration (IC50) in the assay on CCRF-CEM [1] (Homo sapiens, CCRF-CEM) is > 100 µM. Moreover, the EC50 was > 100 µM with Hepatoma cell line (setting [3]) and > 100 µM with MT2 (Homo sapiens, MT2).
Consider `Nc1ccn([C@H]2CC[C@@H](CO)O2)c(=O)n1` (stereo in doubt; form 1) [ZALCITABINE], for which the IC50 in the assay on CCRF-CEM [2] (ccrf-cem) stood at 0.022 µM; with CCRF-CEM [1] (ccrf-cem), 28 µM. In addition, the EC50 with Hepatoma cell line came out at 2.8 µM; with MT2, 1.5 µM.
Consider `Nc1nc(=O)n([C@H]2CC[C@H](CO)O2)cc1F`, for which the IC50 in the assay on CCRF-CEM [1] (Homo sapiens, CCRF-CEM) is > 100 µM. The EC50 worked out at 0.5 µM in the assay with Hepatoma cell line (setting [3]) and 6 µM with MT2 (Homo sapiens, MT2).
As to `Cc1cn([C@@H]2CC[C@H](CO)O2)c(=O)[nH]c1=O`, the EC50 in the assay on Hepatoma cell line (setting [3]) was > 10 µM; in the assay on MT2 (Homo sapiens, MT2), > 100 µM.
For the compound `O=c1[nH]c(=O)n(C2CCC(CO)O2)cc1F` (stereo not drawn), in the assay with CCRF-CEM [1] (Homo sapiens, CCRF-CEM), the concentration for half-maximal inhibition (IC50) is > 100 µM. Besides, the EC50 with Hepatoma cell line (setting [3]) was > 10 µM; in the assay with MT2 (Homo sapiens, MT2), > 100 µM.
`Nc1ccn([C@H]2CC[C@@H](CO)O2)c(=O)n1` (stereo in doubt; form 2) [ZALCITABINE]: the EC50 is 5 µM in the assay with Hepatoma cell line and > 100 µM with MT2.
